The values below come from PMC12377326 (RSC Advances, 2025).

Where “and” joins values, the source holds several entries; their conditions need not be identical. Equal entries are not always repeated.

The target in assay [1] is T1, hCA IX (Homo sapiens, UniProt Q16790). Description: biochemical. Particulars: stopped-flow CO2-hydrase assay.
The target of a further assay is hCA II (Homo sapiens, UniProt P00918). Nature of the assay: hCA II counterscreen. Format: biochemical. The following applies: for S II = (IC50 hCA II, nM)/(IC50 hCA IX, nM): selectivity for CA IX over CA II. Put shortly: (§1)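 Recombinant human enzymes, >95% pure: hCA I (Ala2–Phe261) for line 1 and hCA II (Ser2–Lys260) for line 2. Run under the same conditions as the hCA IX assay at 25 °C. IC50 is the mean ± SD, n = 3. Where solubility prevented a full titration, IC50 was extrapolated from the linear range of the curve. Selectivity index = IC50 (hCA I or hCA II, nM)/IC50 (hCA IX, nM).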
A general note: Counterscreens check selectivity or assay interference.

In assay [2] the target is T1, hCA IX. Description: Steady-state CO2-hydrase enzyme kinetics. Format: biochemical. Particulars: Lineweaver–Burk and Michaelis–Menten plots; unchanged Km, reduced Vmax.
The target of a further assay is hCA I (Homo sapiens, UniProt P00915). Description: hCA I counterscreen. Format: biochemical. The following applies: for S I = (IC50 hCA I, nM)/(IC50 hCA IX, nM): selectivity for CA IX over CA I. Put shortly:
as §1

hCA I, sequence (P00915 2-261): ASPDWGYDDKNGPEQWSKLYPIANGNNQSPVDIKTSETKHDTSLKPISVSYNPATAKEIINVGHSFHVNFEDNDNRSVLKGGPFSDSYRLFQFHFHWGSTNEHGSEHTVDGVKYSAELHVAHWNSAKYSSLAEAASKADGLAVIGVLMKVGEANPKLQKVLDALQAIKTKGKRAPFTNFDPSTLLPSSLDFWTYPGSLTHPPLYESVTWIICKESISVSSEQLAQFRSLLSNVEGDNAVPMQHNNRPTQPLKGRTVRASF

As to `C=C[C@@]1(C)C=C2CC[C@@H]3[C@](C)(CCC[C@@]3(C)C(=O)O)[C@H]2CC1` [Pimaric acid, pimaric acid], the half-maximal inhibitory concentration (IC50) came out at 0.341 ± 0.0064 µM against hCA IX [1] (IC50 CA IX (printed in μM), mean ± SD); 0.341 ± 0.00637 µM at hCA IX [1] (IC50 hCA IX, pH 7.4, 25 °C, mean ± SD (n = 3)); 1620 ± 130 nM against hCA II; 2700 ± 250 nM at hCA I. For the same compound, the results for the “S II = (IC50 hCA II, nM)/(IC50 hCA IX, nM)” value (from here on “S II =”) at hCA II and on hCA II (listed as pimaric) were 4.8 and “≈ 5”, respectively. Further, the mode of inhibition result on hCA IX [2] is recorded as “non-competitive”. Moreover, the entries for the “S I = (IC50 hCA I, nM)/(IC50 hCA IX, nM)” value on hCA I and on hCA I (listed as pimaric) were 7.9 and “≈ 8”, respectively.
For the compound `CC(C)C1=CC2=C(CC1)[C@@]1(C)CCC[C@@](C)(C(=O)O)[C@@H]1CC2` [Palustric acid, palustric acid], the 50% inhibitory concentration (IC50) worked out at 1450 ± 120 nM against hCA II and 2250 ± 200 nM on hCA I. Besides, the “S II =” value on hCA II is on record as 5.0; at hCA II (listed as palustric) it was “≈ 5”. Also, the mode of inhibition entry on hCA IX [2] was “non-competitive”. The “S I = (IC50 hCA I, nM)/(IC50 hCA IX, nM)” value is on record as 7.8 on hCA I and “≈ 8” on hCA I (listed as palustric).
In the case of `CC(C)C1=CC[C@H]2C(=C1)CC[C@@H]1[C@]2(C)CCC[C@@]1(C)C(=O)O` [Levopimaric acid, levopimaric acid], at hCA II, half-maximal inhibition (IC50) was put at 680 ± 50 nM and the “S II =” value is reported as 4.6. In addition, the mode of inhibition result at hCA IX [2] was “non-competitive”. Besides, at hCA I, the IC50 was found to be 1500 ± 120 nM; the “S I = (IC50 hCA I, nM)/(IC50 hCA IX, nM)” value was 10 and 10.2.

The term IC50 denotes the midpoint of a concentration-inhibition curve.
